Measured values of several laboratories.
Protocols differ between the studies behind these lines.
Target: Delta-type opioid receptor (OPRD1, Homo sapiens, UniProt P41143)

With `CC(C)N1CCC[C@H]1CNC(=O)c1cn(C2CCCC2)c(=O)c2c1c1ccccc1n2C` the inhibition was 6% (ligand displacement; radioligand; 10 µM).
`Clc1ccc2c(C3CCN(CCc4c[nH]c5ccccc45)CC3)c[nH]c2c1` gave an inhibition of 35% (ligand displacement; radioligand; 10 µM).
For `Nc1ncc(-c2nc(N3CCOCC3)nc(N3CCOCC3)n2)c(C(F)F)n1`, the remaining signal was 103% (cell-free assay; radioligand; 10 µM).
`CC1(C)SSC(C)(C)[C@@H](NC(=O)[C@@H](N)Cc2ccc(O)cc2)C(=O)NCC(=O)N[C@@H](Cc2ccccc2)C(=O)N2CCN(CC2)C(=O)[C@H](Cc2ccccc2)NC(=O)CNC(=O)[C@@H]1NC(=O)[C@@H](N)Cc1ccc(O)cc1` has an Emax of 206% (cAMP; agonist; luciferase; HEK293).
With `Cc1cc(Nc2nccc(C)n2)cc(-c2cnc([C@@]3(O)CC[C@H](C(=O)O)C(C)(C)C3)s2)c1` the inhibition was 12.8% (ligand displacement; 10 µM).
The Emax of `CC[C@@H]1CN2CC[C@@]3(O)C(=Nc4cccc(-c5ccoc5)c43)[C@@H]2C[C@@H]1/C(=C\OC)C(=O)OC` is reported as greater than 100% (β-arrestin recruitment; agonist).
`c1ccc(C(NCCNC(c2ccccc2)c2ccccc2)c2ccccc2)cc1` has an inhibition of 81% (ligand displacement; 10 µM).
`O=C(c1ccc(F)cc1)N1CC(COc2ccc(Br)cc2)(C(=O)O)C1` has an inhibition of -5.22% (cell-free assay; 10 µM).
With `CC[C@@H]1CN2CC[C@@]3(O)C(=Nc4cccc(-c5ccccc5)c43)[C@@H]2C[C@@H]1/C(=C\OC)C(=O)OC` the Emax was greater than 100% (β-arrestin recruitment; agonist).
With `COCc1c(-c2cc3cc(C)cc(OC)c3s2)c2c(N)ncnn2c1CN1CCNC(=O)C1` the inhibition was 16% (ligand displacement; radioligand; 10 µM).
For `C[C@H](C(=O)N[C@H]1COc2ccccc2[C@@H]1S(C)(=O)=O)c1ccc(F)cc1`, the inhibition was 1% (ligand displacement; 10 µM).
For `CCN(CC)CCCC[C@H](NC(=O)[C@H](CC(C)C)NC(=O)[C@H](C)NC(=O)[C@H](Cc1ccccc1)NC(=O)c1ccc(C(C)(C)C)cc1)C(=O)N[C@@H](CO)C(=O)OC`, the remaining binding was 71.4% (ligand displacement; radioligand; 10 µM).
